Assay results collected from several papers.
Observed: enzyme activity
Mode: inhibitor
EGFR L858R/T790M: Epidermal growth factor receptor (EGFR, Homo sapiens, UniProt P00533, L858R/T790M)
EGFR: Epidermal growth factor receptor (EGFR, Homo sapiens, UniProt P00533)
EGFR L858R: Epidermal growth factor receptor (EGFR, Homo sapiens, UniProt P00533, L858R)

C=CC(=O)Nc1cc(Nc2nc(N3CCc4sccc4C3)c3cccnc3n2)c(OC)cc1N1CCC(N(C)C)CC1 — IC50 (EGFR L858R/T790M; ELISA): 349 nM
COc1ccc(-c2csc(Nc3ccc4c(O)ncnc4c3)n2)cc1 — IC50 (EGFR; ELISA): 10.1 nM
CCC(=O)Nc1cc(Nc2nc(N3CCc4sccc4C3)c3cccnc3n2)c(OC)cc1N1CCSCC1 — IC50 (EGFR; ELISA): > 1000 nM
CC(C)Cc1ccc(-c2nn(-c3ccc(S(C)(=O)=O)cc3)cc2/C=N/N=c2\[nH]c(-c3ccc([N+](=O)[O-])cc3)cs2)cc1 — IC50 (EGFR L858R): 114 nM
C=C(Cl)C(=O)Nc1cc(Nc2nc(N3CCOCC3)c3sccc3n2)c(OC)cc1N(C)CCN(C)C — IC50 (EGFR; ELISA): > 1000 nM
C=CC(=O)Nc1cc(Nc2nccc(-c3cn(C4CC4)c4ccccc34)n2)c(OC)cc1N(C)CCN(C)C — IC50 (Epidermal growth factor receptor (EGFR, Homo sapiens, UniProt P00533, G719D); TR-FRET): 54.1 nM
C=CC(=O)Nc1cc(Nc2nccc(Nc3cc(Cl)c(F)cc3C(C)(C)O)n2)c(OC)cc1N1CC[C@@H](N(C)C)C1 — IC50 (EGFR L858R/T790M; with preincubation): 13 nM
COCCOc1cc2ncnc(Nc3ccc(OCCn4ccnc4[N+](=O)[O-])c(Cl)c3)c2cc1OCCOC — IC50 (EGFR; FRET): 230 nM
COc1cc2ncnc(Nc3ccc(F)c(Cl)c3)c2cc1NC(=O)N/N=C/c1cccn1CCCN(C)C — IC50 (EGFR L858R/T790M): 24.3 nM
C=C(Cl)C(=O)Nc1cc(Nc2nc(N3CCc4sccc4C3)c3sccc3n2)c(OC)cc1N(C)CCN(C)C — IC50 (Epidermal growth factor receptor (EGFR, Homo sapiens, UniProt P00533, C797S/L858R/T790M); ELISA): > 1000 nM
O=C(N/N=C/CN1CCCCC1)Nc1cc2c(Nc3ccc(F)c(Cl)c3)ncnc2cc1O[C@H]1CCOC1 — IC50 (EGFR): 0.1 nM
COc1cc2ncnc(Nc3ccc(OCCCn4ccnc4[N+](=O)[O-])c(Cl)c3)c2cc1OCCCN1CCOCC1 — IC50 (EGFR; FRET): 180 nM
COc1ccc(-c2nn(-c3ccc(S(C)(=O)=O)cc3)cc2/C=N/N=c2\[nH]c(-c3ccc(Br)cc3)cs2)cc1 — IC50 (EGFR L858R): 36 nM
O=C(N/N=C/c1cccn1CCN1CCOCC1)Nc1cc2c(Nc3ccc(F)c(Cl)c3)ncnc2cc1O[C@H]1CCOC1 — IC50 (EGFR): 0.6 nM
COc1ccc(-c2nn(-c3ccc(S(C)(=O)=O)cc3)cc2C=N/N=c2\[nH]c(-c3ccc([N+](=O)[O-])cc3)cs2)cc1 — IC50 (EGFR L858R/T790M): 80 nM
COc1cc2ncnc(Nc3ccc(F)c(Cl)c3)c2cc1NC(=O)N/N=C/c1cccn1CCN(C)C — IC50 (EGFR): 0.1 nM
COc1cc2c(Nc3ccc(OCCCn4ccnc4[N+](=O)[O-])c(Cl)c3)ncnc2cc1OCCCN1CCOCC1 — IC50 (EGFR; FRET): 330 nM
Oc1ncnc2cc(Nc3nc(-c4ccccc4)cs3)ccc12 — IC50 (EGFR; ELISA): 10 nM
C=C(Cl)C(=O)Nc1cc(Nc2nc(Nc3cnn(C)c3)c3sccc3n2)c(OC)cc1N1CCN(C)CC1 — IC50 (EGFR L858R/T790M; ELISA): 173 nM
CN(C)C/C=N/NC(=O)Nc1cc2c(Nc3ccc(F)c(Cl)c3)ncnc2cc1O[C@H]1CCOC1 — IC50 (EGFR): 0.2 nM
Oc1ncnc2cc(Nc3nc(-c4ccc(Cl)cc4)cs3)ccc12 — IC50 (EGFR; ELISA): 4.81 nM
O=C(N/N=C/CN1CCOCC1)Nc1cc2c(Nc3ccc(F)c(Cl)c3)ncnc2cc1O[C@H]1CCOC1 — IC50 (EGFR L858R/T790M): 14.3 nM
COc1cc2ncnc(NCCSc3ccc(Cl)cc3)c2cc1OC — IC50 (EGFR; mobility shift): 320 nM
CN1CCN(C/C=N/NC(=O)Nc2cc3c(Nc4ccc(F)c(Cl)c4)ncnc3cc2O[C@H]2CCOC2)CC1 — IC50 (EGFR): 1.8 nM
COc1ccc2c(Oc3ccc4c(C(=O)Nc5ccccc5N)cccc4c3)ccnc2c1 — IC50 (EGFR): > 500 nM
Fc1ccc(-c2n[nH]cc2C=NNc2ccnc3cc(Cl)ccc23)cc1 — IC50 (EGFR; mobility shift): 73000 nM
CCN(CC)CCCn1cccc1/C=N/NC(=O)Nc1cc2c(Nc3ccc(F)c(Cl)c3)ncnc2cc1O[C@H]1CCOC1 — IC50 (EGFR): 0.5 nM
Nc1ccc(-c2csc(Nc3ccc4c(O)ncnc4c3)n2)cc1 — IC50 (EGFR; ELISA): 14.2 nM
C=C(Cl)C(=O)Nc1cc(Nc2nc(Nc3cnn(C)c3)c3sccc3n2)c(OC)cc1N(C)CCN(C)C — IC50 (EGFR L858R/T790M; ELISA): 5.9 nM
O=[N+]([O-])c1ccc(-c2csc(Nc3ccc4c(O)ncnc4c3)n2)cc1 — IC50 (EGFR; ELISA): 2.93 nM
COC(=O)/C=C/c1ccc2ncnc(Nc3cccc(C(F)(F)F)c3)c2c1 — IC50 (EGFR; radiometric): 19.1 nM
